Assay outcomes deposited in PubChem by The Scripps Research Institute Molecular Screening Center.
S1P4 ag = agonists of human S1P4 receptor; O95977; S1P4-expressing cell line, agonist reporter assay; activation, % at 4.98 µM; actives 0.35% (n = 220,000); AID 1509; in the data active = activation above about 11%;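 also: 0% = DMSO vehicle and 100% = reference agonist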
NPY Y2 blocker = blocks the human neuropeptide Y Y2 receptor; inhibition, % at 2.7 µM; actives 0.99% (n = 140,000); P49146; AID 793; NPY-Y2 expressing cells, antagonist mode; in the data active = inhibition above about 17%;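 also: 0% = vehicle with agonist challenge and 100% = reference antagonist with challenge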
Target sequence (P49146 whole entry, looked up): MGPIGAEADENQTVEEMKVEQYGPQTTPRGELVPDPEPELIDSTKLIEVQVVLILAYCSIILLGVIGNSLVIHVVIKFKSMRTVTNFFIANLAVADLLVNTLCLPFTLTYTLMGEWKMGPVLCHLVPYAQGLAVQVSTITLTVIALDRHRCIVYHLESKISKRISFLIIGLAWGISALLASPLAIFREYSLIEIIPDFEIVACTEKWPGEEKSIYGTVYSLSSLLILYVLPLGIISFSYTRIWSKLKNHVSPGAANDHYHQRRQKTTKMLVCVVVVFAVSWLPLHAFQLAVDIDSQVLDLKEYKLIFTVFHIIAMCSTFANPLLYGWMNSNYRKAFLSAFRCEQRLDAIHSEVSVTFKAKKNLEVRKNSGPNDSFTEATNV
NPY-Y1 antag = NPY-Y1 (human) receptor antagonism | P25929 | HEK293-CNG Y1 cells, membrane potential fluorescence; NPY at EC95, then isoproterenol | inhibition, % at 3.6 µM | actives 1% (n = 200,000) | AID 1040;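 active = inhibition above the campaign mean inhibition of all tested compounds plus 3 SD, cut at about 20% in these data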;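 also: 0% = DMSO wells given NPY plus isoproterenol and 100% = isoproterenol alone without NPY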
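Material: HEK293 cells with Y1 receptor plus CNG channel; times: compound incubation 1 h at room temperature, readout 45 min post-stimulation; signal: fluorescence, membrane potential probe; read-out basis: fluorescence ratio normalized to % inhibition between controls; benchmarks: full-block control isoproterenol-only wells, zero-block control NPY plus isoproterenol wells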
S1P4 antag = human S1P4 receptor antagonism; O95977; actives 0.26% (n = 220,000); S1P4-expressing cells, antagonist mode, reporter read-out; inhibition, % at 4.98 µM; in the data active = inhibition above about 29%;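 also: 0% = wells stimulated with agonist and 100% = vehicle wells without agonist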
NPY1 pot ag = potentiators or agonists of human neuropeptide Y receptor Y1. NPY-Y1 expressing cells, potentiator/agonist activation. activation, % at 3.6 µM. actives 0.37% (n = 220,000). AID 1304; in the data active = activation above about 33%, passing the limit was not always enough;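 also: cells stimulated with NPY at EC10 then isoproterenol at EC100; 0% = low agonist plus stimulus and 100% = saturating agonist plus stimulus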
NPY2 pot ag = human NPY-Y2 potentiation or agonism, primary screen; P49146; cells expressing NPY-Y2, potentiator/agonist read-out; activation, % at 3.6 µM; actives 0.45% (n = 220,000); AID 1359; in the data active = activation above about 27%;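 also: cells stimulated with NPY near EC25 plus isoproterenol at EC100; 0% = vehicle plus submaximal agonist and 100% = vehicle plus saturating agonist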
S1P4 agonist cf = human S1P4 agonism, confirmation; shares compounds with S1P4 ag; S1P4 agonist cell-based reporter assay; activation, % at 4.98 µM; actives 7% (n = 740); AID 1523; in the data active = activation above about 12%;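 also: 0% = vehicle and 100% = full reference agonist response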
S1P1 agonist = human S1P1 agonism as S1P4 agonist counter-screen. shares compounds with S1P4 ag. activation, % at 4.98 µM. actives 4% (n = 740). AID 1563. S1P1 agonist cell-based assay, activation; in the data active = activation above about 21%;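 also: 0% = vehicle wells and 100% = reference agonist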
* marks the source's active call; other numbers are inactive results; · = no result shown. Most compounds without a hit are left out; they make up all but 2.4% or so of the library.

SMILES	S1P4 ag	NPY Y2 blocker	NPY-Y1 antag	S1P4 antag	NPY1 pot ag	NPY2 pot ag	S1P4 agonist cf	S1P1 agonist
O=C(COc1ccccc1)NCc1cccs1	14*	0	2	-1	27	-5	-3	-4
Cc1ccc(/C=N/n2c(C3CCCCC3)n[nH]c2=S)s1	21*	4	1	-10	15	5	-1	0
CCSC(=O)NC1CCCCC1	-1	·	·	5	-7	-5	·	·
Cc1nc(-c2ccncc2)sc1C(=O)Nc1ccc(Br)cc1	20*	·	5	4	-9	-7	-1	-8
CCOC(=O)NC(=O)CSc1nnc(C2CC2)n1Cc1ccco1	1	·	3	6	3	4	·	·
N#Cc1ccc(CSc2nnc(-c3cccnc3)o2)cc1	65*	·	4	-15	5	-8	-3	-5
Cc1ccccc1-c1nnn(CC(=O)Nc2ccc3c(c2)OCO3)n1	1	·	19	2	-33	-25	·	·
O=C(Nc1ccccc1)C1=C[C@@H](c2coc3ccccc3c2=O)C[C@@H](OCc2ccc(CO)cc2)O1	0	·	-3	1	8	-10	·	·
COc1cc(/C=N/NC(=O)Cn2cnc3ccccc3c2=O)ccc1O	1	·	·	-12	15	8	·	·
N#C/C(=C\c1cccs1)C(=O)c1ccccc1Cl	36*	·	·	24	-5	16	-2	-9
CC(C)(C)c1ccc(N/N=C(\C#N)S(=O)(=O)C(C)(C)C)cc1	29*	·	-1	-34	10	5	-2	-3
CC(=O)NN1C(=O)c2ccc(Oc3ccc4c(c3)C(=O)N(NC(C)=O)C4=O)cc2C1=O	23*	·	3	-11	0	6	-2	0
COc1ccc2c(OC)cc(=O)n(C)c2c1	0	0	4	-13	-4	6	·	·
O=C(CCS(=O)(=O)c1ccc(Cl)cc1)NCCc1c[nH]c2ccccc12	0	·	-1	-14	12	9	·	·
CCN(CC)c1ccc(/C=C2\SC(=O)N(C(C)C)C2=O)o1	1	·	·	21	-7	-10	·	·
COc1cc(C(=O)NCC(=O)N/N=C/c2ccc(OC(=O)c3ccco3)cc2)cc(OC)c1OC	21*	·	-6	10	6	6	-2	-11
O=C(Nc1ccc(Br)cc1)c1csc(-c2ccncc2)n1	19*	·	7	10	-6	-15	-2	-3
O=S(=O)(c1ccc(-c2ccccn2)s1)N1CCC2(CC1)OCCO2	2	·	·	-17	18	12	·	·
O=C(Cn1nnc2ccccc2c1=O)N[C@H](C(=O)O)c1ccccc1	1	·	·	-10	-4	12	·	·
Cc1ccc(N=c2oc3cc(O)ccc3cc2C(N)=O)cc1	35*	6	1	-55	12	3	4	2
Cc1cc(C[n+]2cc(Br)ccc2N)c2ncccc2c1	0	·	·	24	18	-23	·	·
Cc1ccccc1-n1c(=O)c(C#N)cc2c(=O)n3ccccc3nc21	44*	-3	5	-39	5	-2	27*	46*
C/C(CC(=O)Nc1ccc(Br)cc1)=N\NC(=O)Cc1csc(N)n1	101*	·	·	13	23	6	-2	-1
CC(=O)Nc1sc(N)nc1-c1ccccc1	0	10	-1	-6	-5	1	·	·
Cc1ccccc1-n1cnc2cc(NCc3cccs3)ccc21	0	3	1	-4	-4	2	·	·
SMILES	S1P4 ag	NPY Y2 blocker	NPY-Y1 antag	S1P4 antag	NPY1 pot ag	NPY2 pot ag	S1P4 agonist cf	S1P1 agonist
COc1ccc2cc(C(=O)NCc3ccco3)c(=O)oc2c1	1	0	-4	-14	31	-6	·	·
Cc1cc(Br)cnc1NC(=S)Nc1ccc(F)cc1F	1	·	13	-6	-3	-21	·	·
CCc1[nH]nc2c1C(c1cccnc1)C(C#N)=C(N)O2 (configuration not stated)	0	2	1	-15	5	8	·	·
Cc1nc(NS(=O)(=O)c2ccc(Br)cc2)c2c3c(sc2n1)CCC3	0	2	0	-13	-10	-2	·	·
Nc1ccccc1C(=O)NCCN1CCNC1=O	0	·	·	4	5	4	·	·
COCCNC(=S)N1CCc2cc(OC)c(OC)cc2C1COc1cc(C)cc(C)c1 (configuration not stated)	18*	2	2	0	-4	0	-2	1
O=C(CNC(=O)c1ccc(F)cc1)N/N=C/c1cn[nH]c1-c1ccccc1	16*	2	-10	-19	7	2	-2	-3
CCCCn1c(=O)c2c(O)cc(=O)oc2c2ccccc21	0	0	0	13	1	-7	·	·
O=C(O)CCC(=O)NNC(=O)c1cccs1	3	·	2	-2	-17	-7	·	·
CN(C)S(=O)(=O)c1ccc(Cl)c(NC(=O)CN2CCN(Cc3ccc4c(c3)OCO4)CC2)c1	-2	·	·	13	-18	1	·	·
Cc1nn(C)cc1CNC(=O)c1cc2n(n1)C(C(F)(F)F)CC(c1cccs1)N2 (configuration not stated)	1	1	0	-13	12	7	·	·
COc1cccc(C2=NOC(C(=O)N3CCN(C(=O)c4ccco4)CC3)C2)c1 (configuration not stated)	37*	1	-1	3	-8	1	0	-2
Cc1ccc(NC(=O)c2ccc(N/N=C/c3cccc(O)c3)c([N+](=O)[O-])c2)cc1	14*	-4	-8	-9	-7	2	-2	-5
CCOCCCn1c(=NC(C)=O)c(C#N)cc2c(=O)n3cccc(C)c3nc21	12*	·	·	-9	-11	1	2	28*
CCCCCCCCNc1nc(Cl)nc(NCCN2CCOCC2)n1	17*	·	1	-16	-7	-10	-2	2
Nc1nc(NCC2CCCO2)nc(Nc2ccc(F)cc2)c1[N+](=O)[O-] (configuration not stated)	25*	2	-2	-10	4	7	-3	-1
COc1ccc(CN(C)C2c3ccccc3-c3ccccc32)cc1	1	8	10	-12	-2	-7	·	·
CCN(C(=S)Nc1ccc(C(C)=O)cc1)C1CCCCC1	42*	·	1	-21	30	-7	-2	-5
O=C(COC(=O)CCc1nc2ccccc2s1)NC(=O)NCc1ccco1	17*	·	2	1	-16	1	-1	-3
N#Cc1cnn2ccc(-c3cc(N4CCOCC4)ccc3[N+](=O)[O-])nc12	14*	·	-7	-10	18	3	-2	3
